Assay outcomes deposited in PubChem by several laboratories.
DAGLB inhibitor = diacylglycerol lipase beta (human) inhibition. HEK293T DAGLB membrane lysate, EnzChek fluorogenic substrate. 340,000 compounds, 0.059% hits. Q8NCG7. inhibition, % at 5.17 µM; in the data active means inhibition above about 34%;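 further: 0% = enzyme with vehicle and 100% = wells lacking enzyme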
UCH37 DUB inh = inhibitors of human deubiquitinating enzyme UCH37; purified proteasome/UCH37, Ub-AMC cleavage fluorescence; inhibition, % (no concentration beside the values); 330,000 compounds, 0.33% hits; AID 588478;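 active means mean inhibition over replicate wells above about 20%, limit read from the data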;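 further: 0% = compound-free wells with enzyme and 100% = wells lacking proteasome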
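system = Proteasome-associated human UCH37 deubiquitinase | amount = 0.15 nM proteasome as dispensed | medium = pH 7.4 Tris-HCl (50 mM) with ovalbumin, ATP-MgCl2, DTT | incubation = 30 min preincubation with enzyme, 25 min cleavage at room temperature | detection = AMC fluorescence 355/460 nm | read-out basis = percent inhibition | controls = no-proteasome and no-compound wells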
CendR NRP1 mod = modulators of CendR peptide binding to human neuropilin-1. O14786. FAM-RPARPAR peptide binding to NRP-1, fluorescence polarization. inhibition, % at 25 µM. 360,000 compounds, 0.85% hits. AID 602438;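 active means inhibition or corrected inhibition above about 18%, plus a signal ratio from 0.5 to 1.5, limit read from the data, passing the limit was not always enough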
Target sequence (O14786 whole entry, looked up): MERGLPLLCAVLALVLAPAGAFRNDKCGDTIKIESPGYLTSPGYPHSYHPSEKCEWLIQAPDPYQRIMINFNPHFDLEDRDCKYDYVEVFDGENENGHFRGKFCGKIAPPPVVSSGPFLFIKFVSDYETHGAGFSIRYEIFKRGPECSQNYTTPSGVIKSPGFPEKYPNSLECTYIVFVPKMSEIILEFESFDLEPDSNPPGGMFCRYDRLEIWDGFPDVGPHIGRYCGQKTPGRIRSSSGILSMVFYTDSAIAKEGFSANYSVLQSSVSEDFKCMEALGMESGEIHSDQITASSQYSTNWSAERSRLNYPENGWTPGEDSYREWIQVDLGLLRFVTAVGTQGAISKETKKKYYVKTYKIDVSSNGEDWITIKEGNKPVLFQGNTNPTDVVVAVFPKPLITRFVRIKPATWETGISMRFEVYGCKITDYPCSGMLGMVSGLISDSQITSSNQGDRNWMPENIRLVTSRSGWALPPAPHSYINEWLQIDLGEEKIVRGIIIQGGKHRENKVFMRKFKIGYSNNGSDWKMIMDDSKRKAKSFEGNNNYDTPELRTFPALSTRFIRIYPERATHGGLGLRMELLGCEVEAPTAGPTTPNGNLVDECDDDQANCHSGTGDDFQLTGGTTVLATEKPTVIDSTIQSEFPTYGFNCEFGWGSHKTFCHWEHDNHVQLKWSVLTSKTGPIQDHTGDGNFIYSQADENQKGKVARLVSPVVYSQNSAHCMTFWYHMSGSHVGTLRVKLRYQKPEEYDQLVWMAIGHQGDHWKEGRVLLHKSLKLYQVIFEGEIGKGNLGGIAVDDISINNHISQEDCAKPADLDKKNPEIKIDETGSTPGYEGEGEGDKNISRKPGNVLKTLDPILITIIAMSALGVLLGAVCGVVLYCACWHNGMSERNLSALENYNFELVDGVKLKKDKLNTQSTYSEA
CTSL1 counter = blocks F. hepatica cathepsin L1 in PFM18AAP counter-screen; inhibition, % at 5.96 µM; 300,000 compounds, 0.49% hits; recombinant F. hepatica cathepsin L1, Z-Leu-Arg-MCA fluorescence; AID 1906;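 active means inhibition above the mean of all tested compounds plus 3 SD, set per screening campaign, cut at about 17% in these data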;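 further: 0% = plate median of test compound wells and 100% = 1 µM Z-Phe-Ala-diazomethylketone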
MT1-MMP act inh = MT1-MMP (human) activation inhibition | P50281 | HT1080 RFP-PRO-GFP cells, GFP/RFP ratio fluorescence, overnight; percent of plate control window, DMSO zero | GFP/RFP ratio change, % at 20 µM | 360,000 compounds, 0.061% hits | AID 651647;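 active means GFP/RFP ratio change of at least 30% with cell ATP level not reduced by more than half and red fluorescence within 50% of control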
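Material: RFP-PRO-GFP reporter HT1080 cells. Dosing: single-point 20 µM compound, 1% DMSO. Controls: DMSO and RFP-L50D-GFP cell wells. Timing: cells overnight before dosing, compound overnight, 37 °C, 5% CO2. Measure: GFP/RFP fluorescence ratio.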
The depositor's hits bear a star; nt = no result shown. In the library only some 1.5% were active in any assay of this set; here they are far more common.

SMILES	DAGLB inhibitor	UCH37 DUB inh	CendR NRP1 mod	CTSL1 counter	MT1-MMP act inh
Cn1cc(S(=O)(=O)N2CCOCC2)cc1C(=O)O	0	-1	31*	nt	-2
N#Cc1c(Nc2ccccc2)sc(C(=O)c2ccccc2)c1N	1	3	7	6	-1
Cn1c(=NC(=O)CS(=O)(=O)c2ccccc2)sc2ccccc21	-1	5	-10	-3	4
Clc1cccc(NN=Cc2ccncc2)c1	nt	7	nt	nt	nt
O=C(O)c1[nH]c2ccccc2c1C(c1ccccc1)c1c(C(=O)O)[nH]c2ccccc12	16	6	-117	0	1
COc1ccc(CNC(=O)Oc2ccccc2)cc1Cl	-1	7	7	19*	-2
Cc1ccc(CNC(=O)CSc2nc(C)cc(C)c2C#N)cc1	-5	5	11	17*	-3
O=C(/C=C/c1ccco1)NCC(=O)NN=Cc1ccc(Cl)cc1	nt	4	nt	nt	nt
CCC(C)[C@H]1COCCS(=O)(=O)N1Cc1ccccc1F (stereo partly drawn)	-2	1	19	0	-2
CCCCCn1c(=O)[nH]c2cc(C(=O)NCCCN3CCC(C)CC3)ccc2c1=O	1	-7	28*	-1	-6
O=C(NN=Cc1ccc(Br)o1)c1cc([N+](=O)[O-])cc([N+](=O)[O-])c1	nt	2	nt	nt	nt
O=C(CN1C(=O)S/C(=C\c2cccs2)C1=O)Nc1ccc(O)c(C(=O)O)c1	19	21*	-14	4	0
CCn1c(=O)cc(SCC(=O)N2CCCCC2)c2ccccc21	-2	1	22*	0	11
Cc1ccc(S(=O)(=O)N(CCC#N)CCN2CCCC2)cc1	1	1	0	78*	4
CN(C)c1ccc(C=NNC(=O)C(=O)/C=C2\NC3(CCCC3)Cc3ccccc32)cc1	nt	10	nt	nt	nt
Cc1[nH][nH]c(=O)c1C(c1ccc(-c2ccc(F)cc2)o1)c1c(C)[nH][nH]c1=O	4	22*	-4	-7	-3
Cc1occc1C(=O)NC(C)CCc1ccccc1 (stereo not drawn)	2	0	24*	-2	5
O=C(CCl)Nc1cc2[nH]c(=O)[nH]c2cc1Br	-2	6	10	25*	-6
COc1cc(C(=O)C(=O)c2ccc(O)c(OC)c2)ccc1O	2	21*	3	3	-3
CC1(C)Cc2c(sc(N=CN3CCOCC3)c2C#N)C(C)(C)N1	nt	4	nt	nt	nt
CCOc1cc(C=NNC(=O)CSc2nncn2C)ccc1OC(=O)c1ccc(Cl)cc1	nt	7	nt	nt	nt
Cc1nc(-c2ccccc2)sc1C(=O)CSc1ccccc1	-20	3	28*	1	-2
Cc1cc2cc3c(=O)[nH]c(=O)cc-3n(CC(O)C(O)C(O)CO)c2cc1C (stereo not drawn)	1	nt	-112	nt	-5
CC1(OC(=O)C2CCCC2)C(=O)C=C2C=C3CCCCN3C=C2C1=O (stereo not drawn)	-2	3	32*	13	-1
Cc1c(C#N)c(O)n(C)c(=O)c1N=Nc1ccc(S(N)(=O)=O)cc1	3	4	3	nt	6
SMILES	DAGLB inhibitor	UCH37 DUB inh	CendR NRP1 mod	CTSL1 counter	MT1-MMP act inh
CC[n+]1c(/C=C/N(C)c2ccccc2)oc2ccccc21	-1	21*	-102	4	-28
COc1cc(/C=N/NC(N)=S)ccc1OCC(=O)N1CCOCC1	2	nt	-2	18*	2
CC(=NNC(=O)c1ccc(Br)cc1)c1cccc(NC(=O)c2cccnc2)c1	nt	2	nt	nt	nt
COCCCNC(=O)c1ccccc1Oc1ccccc1	-2	4	6	0	-1
Cc1ccccc1NC(=O)c1cc(S(=O)(=O)c2ccccc2)ccc1Cl	-1	1	4	-2	-4
CN(C(=O)c1ccc(NC(=O)Cc2cccc(NC(=O)C3CCN(C(=O)C4CCCC4)CC3)c2)cc1)C1CCCC1	-2	22*	-1	nt	-1
CC(=O)OC[C@@H]1CN(Cc2cccc(C(F)(F)F)c2)C[C@H](n2cnc3c(NCc4ccco4)ncnc32)O1	nt	nt	40*	nt	0
COc1ccccc1CN1CCNC(=O)C1CC(=O)NC1CCCCCC1 (stereo not drawn)	3	-1	26*	5	-2
Cc1cccc(NS(=O)(=O)c2cc(C(=O)NCCC3=CCCCC3)ccc2Cl)c1	-4	21*	-8	4	-11
CC1CCN(C(=O)c2[nH]cnc2C(=O)NCc2ccc(CNC(=O)OC(C)(C)C)cc2)CC1	1	28*	30*	nt	1
COC(=O)c1cc2c(C)nn(-c3ccccc3)c2s1	-11	-1	31*	1	-2
O=S1(=O)CCOC[C@H](Cc2ccccc2)N1Cc1cccc(Cl)c1	-4	4	13	-2	0
Cc1ccc(S(=O)(=O)NCc2ccc3[nH]c(C)cc3c2)cc1	6	3	-7	1	-2
CN(C)c1ccc(C=NN(CCC#N)C2=NS(=O)(=O)c3ccccc32)cc1	nt	2	nt	nt	nt
Cc1ccc(N2C(=O)C(Cl)=C(NCc3ccccc3)C2=O)c(C)c1	-12	-2	21*	-1	-3
Cc1sc2ncn(CC(=O)N3CCCC(C)C3)c(=O)c2c1S(=O)(=O)N1CCCCC1 (stereo not drawn)	-3	-1	8	-2	-7
COc1cc(/C=C(\NC(=O)c2ccccc2)C(=O)NCCO)c([N+](=O)[O-])cc1OC	-1	2	-6	0	1
Cc1ccc(/C=C2\S/C(=N/S(=O)(=O)c3cccs3)NC2=O)cc1	19	11	-176	5	1
COc1cccc(C2C(C#N)=C(N)OC3=C2C(=O)CC(c2ccco2)C3)c1OCc1ccc(F)cc1 (stereo not drawn)	3	0	-10	-3	-7
COc1ccc(C=NNc2ccc(C(F)(F)F)cc2[N+](=O)[O-])cc1	nt	2	nt	nt	nt
CCCCCCCCCCCC(=O)NN=Cc1ccco1	nt	4	nt	nt	nt
CCCCCCCCN1C(=O)[C@H](CC(=O)NCCCN2CCCC2=O)C[C@@]2(C(=O)OC)CCCCC=C12	nt	nt	29*	nt	5
C=CCOc1c(C=NNC(N)=O)cccc1OC	nt	1	nt	nt	nt
CC(=NNS(=O)(=O)c1ccc(C)cc1)c1cc2ccccc2oc1=O	nt	3	nt	nt	nt
Cc1ccc(NC(=S)N2CCN(Cc3ccccc3)CC2)cc1	-1	2	26*	0	2
SMILES	DAGLB inhibitor	UCH37 DUB inh	CendR NRP1 mod	CTSL1 counter	MT1-MMP act inh
CCCCn1c(CCNC(=O)c2ccco2)nc2ccccc21	-1	3	-11	4	0
CC(C)c1onc(C(=O)NCc2ccccc2)c1[N+](=O)[O-]	0	-2	-8	18*	2
CCCn1c(C(CO)Nc2nc(-c3cccc(Br)c3)cs2)nc2ccccc21 (stereo not drawn)	0	5	-1	5	3
C[C@@]12CCC=C[C@H]1[C@H](c1ccc(C(F)(F)F)cc1)N(Cc1ccccc1)C2=O	-5	-1	26*	4	-11
COc1ccc(-c2csc(C(NC(C)=O)c3cccc(F)c3)n2)cn1 (stereo not drawn)	nt	nt	27*	nt	3
N#CC1=C(N)C(C#N)(C#N)C2(C(=O)Nc3ccccc32)C2CCCC=C12 (stereo not drawn)	-2	3	-16	20*	-7
